Calls of active or inactive are those of the source.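 The calls were made as follows: active = compounds leaving under half of the peptide-driven platelet calcium rise; inactive = the rest.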
Target: Proteinase-activated receptor 4 (Homo sapiens) (UniProt Q96RI0)
Experiment: inhibition of PAR4-AP calcium signal – cell-based, single concentration, washed platelets, Fluo4 calcium (AID 652250)
Settings: PAR4-AP calcium Fluo4 fluorescence; for % of max PAR4-AP calcium response: at 10 µM, stronger effect = lower value
Outline: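 Test system: Fluo4-AM-loaded washed human platelets | Input: 10^8 platelets/mL | Signal: Fluorescence at 480/540 nm, 1 s intervals | Controls: PAR4-AP-stimulated DMSO control (100%) | Replication: Triplicate wells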

Sequence of Proteinase-activated receptor 4 (Homo sapiens) (Q96RI0 whole entry, looked up): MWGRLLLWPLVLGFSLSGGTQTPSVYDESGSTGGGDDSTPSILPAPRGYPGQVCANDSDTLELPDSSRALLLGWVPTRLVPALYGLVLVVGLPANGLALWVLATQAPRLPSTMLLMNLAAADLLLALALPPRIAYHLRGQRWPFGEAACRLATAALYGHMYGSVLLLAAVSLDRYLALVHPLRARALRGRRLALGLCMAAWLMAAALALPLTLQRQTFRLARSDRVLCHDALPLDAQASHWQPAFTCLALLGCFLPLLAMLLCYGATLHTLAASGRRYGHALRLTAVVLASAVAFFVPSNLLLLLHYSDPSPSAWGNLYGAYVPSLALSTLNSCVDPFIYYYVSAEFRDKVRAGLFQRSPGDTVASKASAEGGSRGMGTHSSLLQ

| Compound | % of max PAR4-AP calcium response | IC50 |
| --- | --- | --- |
| O=C(Cn1cc(C(=O)C(F)(F)F)c2ccccc21)NC1CCCC1 | inactive |  |
| COc1ccc(-c2cn(Cc3ccccc3)c3ccccc23)c(OC)n1 | inactive |  |
| Fc1ccc(OCCn2cc(C(=S)N3CCCCC3)c3ccccc32)cc1 | inactive |  |
| Cc1ccc(-n2cc(-c3ccccc3)c3c(NCc4ccc5c(c4)OCO5)ncnc32)cc1Cl | inactive |  |
| CCCCNC(=O)n1ccc(C(=O)Nc2ccc(C)cc2C)n1 | inactive |  |
| OCCc1c(-c2ccccc2)n(Cc2ccccc2)c2ccccc12 | inactive |  |
| COc1ccc(NCC(O)Cn2c(C)c(C)c3ccccc32)cc1 (stereo not given) | inactive |  |
| O=C(Cn1cc(CO)c2ccccc21)Nc1ccc(Cl)cc1 | inactive |  |
| O=C(c1cn(Cc2ccccc2Cl)c2ccccc12)C(F)(F)F | inactive |  |
| COc1ccc(-c2cn(Cc3cccc(S(C)(=O)=O)c3)c3ccccc23)cn1 |  | 10 µM |
| Cc1cc(-c2cn(Cc3ccccc3)c3ccccc23)cnc1F | inactive |  |
| CCSc1ncnc2c1c(-c1ccccc1)cn2-c1ccc(F)cc1 | inactive |  |
| COc1cccc(/C=N/NC(=O)c2ccn(Cc3ccc(Cl)cc3Cl)n2)c1OC | inactive |  |
| Cn1cc(CC(=O)NCc2cccs2)c2ccccc21 | inactive |  |
| FC(F)(F)Oc1ccc(-c2cn(Cc3ccccc3)c3ccccc23)cc1 | inactive |  |
| CN(C)c1ccc(-c2cn(Cc3ccccc3)c3ccccc23)cn1 | inactive |  |
| Cc1cccc(-n2cc(-c3ccccc3)c3c(N4CCN(c5ccccc5)CC4)ncnc32)c1 | inactive |  |
| Cc1ccc(OCCCn2cc(C(=O)C(F)(F)F)c3ccccc32)cc1 | inactive |  |
| Cc1cc(C)nc(SCC(=O)n2c(C)c(C)c3ccccc32)n1 | inactive |  |
| O=C(c1cn(CCOc2ccccc2Cl)c2ccccc12)C(F)(F)F | inactive |  |
| Cc1c(CCO)c2ccccc2n1-c1ccccc1 | inactive |  |
| CCc1nn(-c2ccccc2)c2nc(-c3ccccc3OC)c3cc(OC)c(OC)cc3c12 | inactive |  |
| Fc1cccc(Cn2cc(C(=S)N3CCCCC3)c3ccccc32)c1 | inactive |  |
| COc1ccc(N(C)C(=O)Cc2c(C(=O)O)n(C)c3ccccc23)cc1 | inactive |  |

| Compound | % of max PAR4-AP calcium response | IC50 |
| --- | --- | --- |
| Fc1ccc(OCCn2cc(C(=S)N3CCOCC3)c3ccccc32)cc1 | 38% |  |
| c1ccc(COc2ccc(-c3cn(Cc4ccccc4)c4ccccc34)cc2)cc1 | inactive |  |
| Cn1cc(CC(=O)NCCCN2CCCC2=O)c2ccccc21 | inactive |  |
| O=C(Nc1cccc(Br)c1)c1ccn(C(=O)c2ccc(Cl)cc2)n1 | inactive |  |
| OCCCNc1ncnc2c1c(-c1ccccc1)cn2-c1cccc(Cl)c1 | inactive |  |
| CCn1ccc(C(=O)NC2CCCCC2)n1 | inactive |  |
| O=C(Cn1cc(C(=O)C(F)(F)F)c2ccccc21)NC1CCCCCC1 | inactive |  |
| O=C(c1ccccc1)n1cc(-c2nc3cc(Cl)ccc3o2)cn1 | inactive |  |
| CC(=O)c1ccc(N2CCN(c3ncnc4c3c(-c3ccccc3)cn4-c3ccccc3)CC2)cc1 | inactive |  |
| Cc1c(C)n(CC(O)CNCCCO)c2ccccc12 (stereo not given) | inactive |  |
| COc1ccccc1NS(=O)(=O)c1ccc(NC(=O)c2ccc3c(c2)c(C)c(C)n3C)cc1 | inactive |  |
| CN(C)CCNC(=O)Cc1cn(C)c2ccccc12 | inactive |  |
| Fc1ccccc1Cn1cc(C(=S)N2CCOCC2)c2ccccc21 | inactive |  |
| CC(C)Oc1ccc(-c2cn(Cc3ccccc3)c3ccccc23)cc1 | inactive |  |
| CC(=O)n1cc(C(C[N+](=O)[O-])SCc2ccccc2)c2ccccc21 (stereo not given) | inactive |  |
| c1ccc(Cn2cc(CN3CCN(c4ccccc4)CC3)c3ccccc32)cc1 | inactive |  |
| COc1ccccc1OCCn1cc(C(=S)N2CCCC2)c2ccccc21 | inactive |  |
| COc1ccc(-n2nc(C(=O)NCCC3=CCCCC3)c3c4ccccc4n(C)c3c2=O)cc1Cl | inactive |  |
| COc1ccc(Br)cc1CNC(=O)CCCc1cn(C)c2ccccc12 | inactive |  |
| CCN1CCN(c2ncnc3c2c(-c2ccccc2)cn3-c2ccc(Br)cc2)CC1 | inactive |  |
| COc1ccc(OCCn2cc(C(=O)C(F)(F)F)c3ccccc32)cc1 | inactive |  |
| CCN(CCCNC(=O)Cc1cn(C)c2ccccc12)c1ccccc1 | inactive |  |
| c1ccc(-c2cn(-c3ccccc3)c3ncnc(N4CCCC4)c23)cc1 | inactive |  |
| CC(C)COc1ccc(-c2cn(Cc3ccccc3)c3ccccc23)cc1 | inactive |  |

| Compound | % of max PAR4-AP calcium response | IC50 |
| --- | --- | --- |
| OCc1cn(Cc2ccccc2Cl)c2ccccc12 | inactive |  |
| CC(C)Sc1ncnc2c1c(-c1ccccc1)cn2-c1cccc(F)c1 | inactive |  |
| Fc1ccc(Cn2cc(C(=S)N3CCOCC3)c3ccccc32)cc1 | inactive |  |
| O=C(c1cn(CCOc2ccc(F)cc2)c2ccccc12)C(F)(F)F | inactive |  |
| CC(C)NC(=O)CCc1cn(Cc2ccccc2)c2ccccc12 | inactive |  |
| O=C(c1ccn(C(=O)c2cccc(Cl)c2)n1)N1CCOCC1 | inactive |  |
| CCc1nn(-c2ccccc2)c2nc(-c3cccc(OC)c3)c3cc(OC)c(OC)cc3c12 | inactive |  |
| CCOc1ncc(-c2cn(Cc3ccccc3)c3ccccc23)cn1 | inactive |  |
| Cc1ccc(C)c(NC(=O)Cn2cc(C(=O)C(F)(F)F)c3ccccc32)c1 | inactive |  |
| Cc1ccc(-n2c(/C=C/c3cn(C)c4ccccc34)nc3ccccc3c2=O)cc1 | inactive |  |
| NC(=O)C1CCN(c2ncnc3c2c(-c2ccccc2)cn3-c2ccc(Cl)cc2)CC1 | inactive |  |
| Cc1c(C)n(CC(O)CNCCO)c2ccccc12 (stereo not given) | inactive |  |
| O=C(CSc1ncnc2c1c(-c1ccccc1)cn2-c1ccc(F)cc1)c1ccccc1 | inactive |  |
| N#Cc1ccc(-c2cn(Cc3ccccc3)c3ccccc23)cc1 | inactive |  |
| CCn1c(C(=O)O)c(CC(=O)N(C)c2ccc(F)cc2)c2ccccc21 | inactive |  |
| S=C(c1cn(CCCOc2ccccc2Cl)c2ccccc12)N1CCCC1 | inactive |  |
| Fc1ccc(CNc2ncnc3c2c(-c2ccccc2)cn3-c2ccc(F)cc2)cc1 | inactive |  |
| CCOc1ccc(NC(=O)Cn2cc(C(=O)C(F)(F)F)c3ccccc32)cc1 | inactive |  |
| COc1ccc(-n2cc(-c3ccccc3)c3c(NCCO)ncnc32)cc1 | inactive |  |
| O=C(c1cn(CCCOc2ccccc2)c2ccccc12)C(F)(F)F | inactive |  |
| COc1ccccc1OCCCn1cc(C(=O)C(F)(F)F)c2ccccc21 | inactive |  |
| CCOc1ccc(NCC(O)Cn2c(C)c(C)c3ccccc32)cc1 (stereo not given) | inactive |  |
| COc1ccc(OC)c(NC(=O)Cc2cn(C)c3ccccc23)c1 | inactive |  |
| Cc1ccc(-n2nc(C(=O)N3CCC(C#N)CC3)c3c4ccccc4n(C)c3c2=O)cc1 | inactive |  |

| Compound | % of max PAR4-AP calcium response | IC50 |
| --- | --- | --- |
| Cc1ccc(-n2cc(-c3ccccc3)c3c(N4CC(C)OC(C)C4)ncnc32)cc1 (stereo not given) | inactive |  |
| COCCCNC(=O)Cn1cc(C(=O)C(F)(F)F)c2ccccc21 | inactive |  |
| S=C(c1cn(Cc2ccccc2Cl)c2ccccc12)N1CCCC1 | inactive |  |
| Cn1cc(C(=O)Cc2ccccc2)c2ccccc21 | inactive |  |
| COc1ccc(-c2cn(Cc3ccccc3)c3ccccc23)cc1 |  | 10 µM |
| Cn1cc(CCCC(=O)NCc2cccs2)c2ccccc21 | inactive |  |
| COc1ccc(-c2cn(Cc3cccc(Br)c3)c3ccccc23)cn1 |  | 5.27 µM |
| COc1ccc(-c2cn(Cc3cccc(-c4cccs4)c3)c3ccccc23)cn1 | inactive |  |
| S=C(c1cn(CCOc2ccccc2Cl)c2ccccc12)N1CCCCC1 | 39.9% |  |
| Clc1ccc(-n2cc(-c3ccccc3)c3c(NCc4cccs4)ncnc32)cc1 | inactive |  |
| CC(C)Oc1ccc(-c2cn(Cc3ccccc3)c3ccccc23)cc1F | inactive |  |
| c1ccc(-c2ccn(-c3ccccc3)n2)cc1 | inactive |  |
| Cc1c(C)n(C(=O)CSc2ncccn2)c2ccccc12 | inactive |  |
| Cc1ccc(-n2cc(-c3ccccc3)c3c(NCC4CCCO4)ncnc32)cc1Cl (stereo not given) | inactive |  |
| Cn1cnnc1SCC(=O)n1c2c(c3ccccc31)CCCC2 | inactive |  |
| COc1ccc(-c2cn(Cc3ccccc3)c3ccccc23)cn1 |  | 5.4 µM |
| Fc1ccc(CNc2ncnc3c2c(-c2ccccc2)cn3-c2ccc(Br)cc2)cc1 | inactive |  |
| CCn1ccc(C(=O)Nc2ccc(C(F)(F)F)cc2Cl)n1 | inactive |  |
| CCCNc1ncnc2c1c(-c1ccccc1)cn2-c1ccccc1 | inactive |  |
| O=C(c1ccccc1F)n1c2c(c3ccccc31)CCCC2 | inactive |  |
| c1ccc(CN2CCN(c3ncnc4c3c(-c3ccccc3)cn4-c3ccccc3)CC2)cc1 | inactive |  |
| CNc1ccccc1-n1ccc(-c2ccccc2)n1 | inactive |  |
| COc1ccc(OC)c(CNC(=O)CCCc2cn(C)c3ccccc23)c1 | inactive |  |
